The results in this text go back to ChEMBL document CHEMBL1123055, “Preparation of biologically active ristocetin derivatives: replacements of the 1'-amino group” (J Med Chem, 1985).

In brackets after ≈: the same amount, converted by molar mass.

Series [1] in a line: Association constant was evaluated towards synthetic peptidoglycan analogue Ac2-Lys-D-Ala-D-Ala. In kind it is ADME. In outline:
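Differential UV spectroscopy in tandem cells, 2 cm total path. Antibiotic at 50 μg/mL in 20 mM sodium citrate buffer pH 5.1, with 10% methanol for poorly water-soluble compounds. Ac2-Lys-D-Ala-D-Ala peptide added stepwise. Absorbance change followed at the wavelength of maximal change, and the association constant K_A derived from it.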

In another series the test system is Streptococcus pyogenes. The series is described as follows: The antibacterial activity was evaluated as minimal inhibitory concentration (MIC) against Streptococcus pyogenes C203. It counts as functional. In outline: (§1)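 Twofold agar dilution of compound in 10 mL brain heart infusion agar. Organisms grown 24 h, diluted 1/100, inoculum applied by multipoint replicator. Plates incubated at 35 °C (24 h per table footnote; 25 h per methods). MIC read as lowest inhibiting concentration, μg/mL. Ristocetin run as standard.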

Another series deals with Staphylococcus aureus. The series is described as follows: The antibacterial activity was evaluated as minimal inhibitory concentration (MIC) against Staphylococcus aureus Smith. In kind it is functional. In outline: as §1
Series [2] concerns Staphylococcus epidermidis. The series is described as follows: The antibacterial activity was evaluated as minimal inhibitory concentration (MIC) against Staphylococcus epidermis 3519. In kind it is functional. In outline: as §1
A further series deals with Enterococcus faecalis. Nature of the series: The antibacterial activity was evaluated as minimal inhibitory concentration (MIC) against Streptococcus faecalis 10541. It counts as functional. In outline: as §1

As for `COC(=O)[C@H]1NC(=O)[C@H]2NC(=O)[C@H](NC(=O)[C@@H]3NC(=O)[C@H]4NC(=O)[C@H](NC(=O)[C@H](N)c5ccc(O)c(c5)Oc5cc4cc(O)c5C)[C@H](O)c4ccc(cc4)Oc4cc3cc(c4O[C@H]3O[C@H](CO[C@H]4O[C@H](C)[C@@H](O)[C@@H](O)[C@@H]4O)[C@H](O)[C@H](O)[C@H]3O[C@H]3O[C@@H](CO)[C@@H](O)[C@@H](O)[C@H]3O[C@H]3OC[C@@H](O)[C@@H](O)[C@H]3O)Oc3ccc(cc3)[C@H]2O[C@@H]2C[C@@H](N)[C@@H](O)[C@@H](C)O2)c2ccc(O)c(c2)-c2c(O[C@@H]3O[C@H](CO)[C@@H](O)[C@@H](O)[C@@H]3O)cc(O)cc21`, the “K A” value in series [1] turned out to be 600000 M⁻¹. In addition, the MIC with Streptococcus pyogenes worked out at 1.56 µg/mL (≈ 0.754 µM); against Staphylococcus aureus, 12.5 µg/mL (≈ 6.04 µM); in series [2], 25 µg/mL (≈ 12.1 µM); against Enterococcus faecalis it was 6.2 µg/mL (≈ 3 µM).

Consider `COC(=O)[C@H]1NC(=O)C2NC(=O)[C@H](NC(=O)[C@@H]3NC(=O)[C@H]4NC(=O)[C@H](NC(=O)[C@@H](NC(C)=O)c5ccc(O)c(c5)Oc5cc4cc(O)c5C)[C@H](O)c4ccc(cc4)Oc4cc3cc(c4O)Oc3ccc(cc3)C2O)c2ccc(O)c(c2)-c2c(O)cc(O)cc21` (stereo not given in full), for which the “K A” value in series [1] turned out to be 140000 M⁻¹. The minimum inhibitory concentration (MIC) against Streptococcus pyogenes is 3.1 µg/mL (≈ 2.55 µM); against Staphylococcus aureus, 6.2 µg/mL (≈ 5.1 µM); in series [2], 6.2 µg/mL (≈ 5.1 µM); with Enterococcus faecalis, 6.2 µg/mL (≈ 5.1 µM).

On to `COC(=O)[C@H]1NC(=O)C2NC(=O)[C@H](NC(=O)[C@@H]3NC(=O)[C@H]4NC(=O)[C@H](NC(=O)[C@@H](N)c5ccc(O)c(c5)Oc5cc4cc(O)c5C)[C@H](O)c4ccc(cc4)Oc4cc3cc(c4O)Oc3ccc(cc3)C2O)c2ccc(O)c(c2)-c2c(O)cc(O)cc21` (stereo not given in full), for which the “K A” value in series [1] was found to be 670000 M⁻¹. Further, the minimum inhibitory concentration (MIC) (against Streptococcus pyogenes; in the series with Staphylococcus aureus; in series [2]; against Enterococcus faecalis) was 3.1 µg/mL (≈ 2.64 µM) throughout.

For the compound `COC(=O)[C@H]1NC(=O)C2NC(=O)[C@H](NC(=O)[C@@H]3NC(=O)[C@H]4NC(=O)[C@H](NC(=O)[C@H](N)c5ccc(O)c(c5)Oc5cc4cc(O)c5C)[C@H](O)c4ccc(cc4)Oc4cc3cc(c4O)Oc3ccc(cc3)C2O)c2ccc(O)c(c2)-c2c(O)cc(O)cc21` (stereo not given in full), in series [1], the “K A” value came out at 20000 M⁻¹. Further, the minimal inhibitory concentration (MIC) came out at 25 µg/mL (≈ 21.3 µM) in the series with Streptococcus pyogenes, 25 µg/mL (≈ 21.3 µM) against Staphylococcus aureus, 50 µg/mL (≈ 42.6 µM) in series [2] and 50 µg/mL (≈ 42.6 µM) with Enterococcus faecalis.

With `COC(=O)[C@H]1NC(=O)C2NC(=O)[C@H](NC(=O)[C@@H]3NC(=O)[C@H]4NC(=O)[C@H](NC(=O)[C@H](O)c5ccc(O)c(c5)Oc5cc4cc(O)c5C)[C@H](O)c4ccc(cc4)Oc4cc3cc(c4O)Oc3ccc(cc3)C2O)c2ccc(O)c(c2)-c2c(O)cc(O)cc21` (stereo not given in full), the “K A” value in series [1] amounted to 150000 M⁻¹. Moreover, the MIC against Streptococcus pyogenes is 6.2 µg/mL (≈ 5.28 µM); against Staphylococcus aureus, 12.5 µg/mL (≈ 10.6 µM); in series [2], 12.5 µg/mL (≈ 10.6 µM); against Enterococcus faecalis, 6.2 µg/mL (≈ 5.28 µM).

Turning to `COC(=O)[C@H]1NC(=O)C2NC(=O)[C@H](NC(=O)[C@@H]3NC(=O)[C@H]4NC(=O)[C@H](NC(=O)C(=O)c5ccc(O)c(c5)Oc5cc4cc(O)c5C)[C@H](O)c4ccc(cc4)Oc4cc3cc(c4O)Oc3ccc(cc3)C2O)c2ccc(O)c(c2)-c2c(O)cc(O)cc21` (stereo not given in full), the “K A” value in series [1] stood at 560000 M⁻¹. Moreover, the MIC against Streptococcus pyogenes turned out to be 3.1 µg/mL (≈ 2.64 µM); against Staphylococcus aureus, 6.2 µg/mL (≈ 5.29 µM); in series [2] it was 12.5 µg/mL (≈ 10.7 µM); against Enterococcus faecalis, 12.5 µg/mL (≈ 10.7 µM).

As to `COC(=O)[C@H]1NC(=O)C2NC(=O)[C@H](NC(=O)[C@@H]3NC(=O)[C@H]4NC(=O)[C@H](NC(=O)/C(=N/O)c5ccc(O)c(c5)Oc5cc4cc(O)c5C)[C@H](O)c4ccc(cc4)Oc4cc3cc(c4O)Oc3ccc(cc3)C2O)c2ccc(O)c(c2)-c2c(O)cc(O)cc21` (stereo not given in full), in series [1], the “K A” value is 960000 M⁻¹. Also, the minimal inhibitory concentration (MIC) in the series with Streptococcus pyogenes stood at 1.56 µg/mL (≈ 1.31 µM); with Staphylococcus aureus it was 3.1 µg/mL (≈ 2.61 µM); in series [2], 3.1 µg/mL (≈ 2.61 µM); in the series with Enterococcus faecalis, 3.1 µg/mL (≈ 2.61 µM).

For orientation: MIC means the smallest concentration in the dilution series that meets the test's criterion for growth inhibition.
